pIC50: −log10 of the molar value. Converted amounts (≈) assume the structure as drawn.
Tests used:
L1210 [1] = assay: Percent of control growth in L1210 cells by addition of 100 uM compound as […] chelate (FeCl3); format: functional, Mus musculus
Summary of the method: (§1)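 In L1210 iron-reversal runs, FeCl3 aqueous stock was premixed 1:1 molar with chelator stock until an intense purple colour developed, then added to the cells. Growth was compared with chelator alone, FeCl3 alone and DMSO alone. Cells were counted electronically and growth read 48 h after ligand addition as % of control ± SE.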

L1210 [2] = assay: Antiproliferative activity of compound expressed as concentration that inhibits 50% of growth of L1210 leukemic cell suspension from 24 to 48 hr after compound addition.; format: functional, cell-based; details: Mus musculus
Summary of the method: (§2)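 Cells grown in RPMI 1640 with L-glutamine, 10% defined equine serum, 2% Mopes-Hepes buffer (pH 7.40), penicillin and streptomycin. Tested in log phase (0.5 × 10^5–2 × 10^6 cells/mL), in duplicate. Compound given as 10-µL DMSO stock (one ester in ethanol), with solvent-spiked controls.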

L1210 [3] = assay: Percent of control growth in L1210 cells by addition of 100 uM of iron-free compound; format: functional, Mus musculus; summary of the method: as §1
[4] = Solubility in phosphate-buffered saline (PBS) at pH 7.1; format: physicochemical
L1210 [5] = assay: Percent viability against L1210 leukemic cells at 200 uM; format: functional, Mus musculus
L1210 [6] = assay: Percent viability against L1210 leukemic cells at 0 uM; format: functional, Mus musculus
P388 [7] = assay: Percent viability against P388 leukemic cells 48 hr after compound addition at 100 uM; format: functional, Mus musculus
Summary of the method: (§3)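 Leukemia cells in RPMI 1640 with 10% defined equine serum and Mopes-Hepes buffer (pH 7.40). Compound added from DMSO stock. Viable cells scored by trypan blue exclusion 48 h after compound addition.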

L1210 [8] = assay: Percent viability against L1210 leukemic cells at 50 uM; format: functional, Mus musculus
P388 [9] = assay: Antiproliferative activity of compound expressed as concentration that inhibits 50% of growth of P388 leukemic cell suspension from 24 to 48 hr after compound addition; format: functional, cell-based; details: Mus musculus; summary of the method: as §2
[10] = Partition ratio in 1-octanol / phosphate-buffered saline system.; format: physicochemical; details: buffer
Summary of the method: (§4)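 Compound film was left by evaporating an alcohol solution under nitrogen. 5 mL each of 1-octanol and PBS (pH 7.1) were added, sealed under nitrogen and agitated 3 h at 27 °C. Each layer was measured by absorbance at 247 nm against Beer's plots (1.25–10 or 3.25–50 μM).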

L1210 [11] = assay: Percent viability against L1210 leukemic cells at 100 uM; format: functional, Mus musculus
L1210 [12] = assay: Percent viability against L1210 leukemic cells 48 hr after compound addition at 100 uM; format: functional, Mus musculus; summary of the method: as §3
P388 [13] = assay: Percent viability against P388 leukemic cells 48 hr after compound addition at 100 uM concentration; ND= Not defined; format: functional, cell-based; details: Mus musculus; summary of the method: as §3
L1210 [14] = assay: Percent viability against L1210 leukemic cells 48 hr after compound addition at 100 uM concentration; format: functional, Mus musculus; summary of the method: as §3
P388 [15] = assay: Antiproliferative activity of compound expressed as concentration that inhibits 50% of growth of P388 leukemic cell suspension from 24 to 48 hr after compound addition; ND= Not defined; format: functional, cell-based, Mus musculus; summary of the method: as §2
L1210 [16] = assay: Antiproliferative activity, concentration that inhibits 50% of growth of L1210 leukemic cell suspension from 24 to 48 hr after compound addition.; format: functional, cell-based; details: Mus musculus; summary of the method: as §2
P388 [17] = assay: Percent viability against P388 leukemic cells 48 hr after compound addition at 100 uM concentration; format: functional, Mus musculus; summary of the method: as §3
L1210 [18] = assay: Antiproliferative activity of compound expressed as concentration that inhibits 50% of growth of L1210 leukemic cell suspension from 24 to 48 h after compound addition; format: functional, cell-based; details: Mus musculus; summary of the method: as §2
[19] = Partition ratio in 1-octanol / phosphate-buffered saline system; format: physicochemical; details: buffer; summary of the method: as §4
L1210 [20] = assay: Percent of control growth in L1210 cells by addition of 5 uM compound as iron(II) chelate (FeCl3); format: functional, Mus musculus; details: in the assay text read “iron(III) chelate” for “iron(II) chelate”; summary of the method: as §1
L1210 [21] = assay: Percent viability against L1210 leukemic cells 48 hr after compound addition at 35 uM concentration; format: functional, Mus musculus; summary of the method: as §3
L1210 [22] = assay: Percent of control growth in L1210 cells by addition of 5 uM of iron-free compound; format: functional, Mus musculus; summary of the method: as §1
P388 [23] = assay: Percent viability against P388 leukemic cells 48 hr after compound addition at 25 uM concentration; format: functional, Mus musculus; summary of the method: as §3
V79 (Cricetulus griseus) = assay: Tritiated thymidine uptake is estimated after incubation of 120 min with compound(50 uM) and the radiolabel
L1210 [24] = assay: Percent viability against L1210 leukemic cells at 25 uM; format: functional, Mus musculus
L1210 [25] = assay: Percent of control growth in L1210 cells by addition of 25 uM of iron-free compound; format: functional, Mus musculus; summary of the method: as §1
L1210 [26] = assay: Percent of control growth in L1210 cells by addition of 25 uM compound as […] chelate (FeCl3); format: functional, Mus musculus; summary of the method: as §1

| pIC50 (L1210 [2]) | solubility [4] | pIC50 (P388 [9]) | Ratio [10] | Ratio [19] | Structure (SMILES) | Viability (L1210 [5]) | Viability (L1210 [6]) | Viability (P388 [7]) | Viability (L1210 [8]) | Viability (L1210 [11]) | Viability (L1210 [12]) | Viability (L1210 [14]) | Viability (P388 [17]) | further results |
| --- | --- | --- | --- | --- | --- | --- | --- | --- | --- | --- | --- | --- | --- | --- |
| 4.85 | 50 µM (≈ 11.9 µg/mL) | 4.74 | 11.75 | – | COC(=O)C1CSC(c2ccccc2O)=N1 (centres undefined) | 42% | 99% | 85% | 36% | 46% | 87% | – | – | Control of growth (L1210 [1]): 98%; Control of growth (L1210 [3]): 4% |
| – | – | – | – | – | CCOC(=N)c1ccccc1O | – | – | – | – | – | – | >99% | – | Viability (P388 [13]): Not defined; IC50 (P388 [15]): Not defined; pIC50 (L1210 [16]): < 3.70 |
| 4.07 | – | 4.49 | – | – | NC(=O)NO [HYDROXYUREA] | – | – | – | – | – | – | 97% | 96% | – |
| – | 75 µM (≈ 16.7 µg/mL) | 4.77 | – | 0.03 | O=C(O)C1CSC(c2ccccc2O)=N1 (centres undefined) | 42% | 94% | 77% | 81% | 54% | 92% | – | – | pIC50 (L1210 [18]): 4.60 |
| 5.52 | 15 µM (≈ 9.9 µg/mL) | 6.00 | 0.96 | – | O=C(NCCCCN(CCCCNC(=O)C1CSC(c2ccccc2O)=N1)Cc1ccccc1)C1CSC(c2ccccc2O)=N1 (centres undefined) | – | 87% | – | 0% | – | – | – | – | Control of growth (L1210 [20]): 21%; Viability (L1210 [21]): 6%; Control of growth (L1210 [22]): 22%; Viability (P388 [23]): 15%; Control (V79 (Cricetulus griseus)): 48% |
| 4.68 | 10 µM (≈ 6.12 µg/mL) | 4.92 | – | > 7 | CC(=O)N(CCCCNC(=O)C1CSC(c2ccccc2O)=N1)CCCCNC(=O)C1CSC(c2ccccc2O)=N1 (centres undefined) | 27% | 99% | – | 100% | 40% | – | 95% | 85% | Viability (L1210 [24]): 92%; Control of growth (L1210 [25]): 29%; Control of growth (L1210 [26]): 68% |
